Results from ChEMBL document CHEMBL4428053, “Application of a Parallel Synthetic Strategy in the Discovery of Biaryl Acyl Sulfonamides as Efficient and Selective NaV1.7 Inhibitors” (J Med Chem, 2016).
≈ marks a conversion by molar mass, not a printed value.

Columns and labels:
[1] = AUC (infinity) in Harlan rat at 10 mg/kg, po by LC-MS/MS analysis; format: ADME, organism-based; design: dose 10 mg/kg, route oral, time infinity; settings: in vivo
Outline: (§1)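 Male fed rats. The IV dose was given in 100% DMSO. The oral dose was given in 1% Tween 80, 2% HPMC, 97% water/NaOH (pH 8.5).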

[2] = molecular target: Sodium channel protein type 8 subunit alpha (Homo sapiens, UniProt Q9UQD0); experiment: Inhibition of human Nav1.6 expressed in HEK293 cells assessed as reduction in peak inward current by manual whole cell patch clamp electrophysiology assay; format: cell-based
[3] = molecular target: T1, Sodium channel protein type 9 subunit alpha (Mus musculus, UniProt Q62205); experiment: Inhibition of mouse Nav1.7 expressed in HEK293 cells incubated for 3 to 5 mins at -125 mV holding potential by electrophysiology assay; format: cell-based
[4] = Volume of distribution in Harlan rat at 1 mg/kg, iv by LC-MS/MS analysis; format: ADME, organism-based; settings: in vivo; outline: as §1
physchem = settings: PBS, pH 7.4
[5] = molecular target: Sodium channel protein type 10 subunit alpha (Homo sapiens, UniProt Q9Y5Y9); experiment: Inhibition of human Nav1.8 expressed in CHO cells assessed as reduction in peak inward current by manual whole cell patch clamp electrophysiology assay; format: cell-based
[6] = molecular target: T2, Nuclear receptor subfamily 1 group I member 2 (Homo sapiens, UniProt O75469); experiment: Induction of human PXR at 10 uM; format: ADME
T2 sequence (O75469 whole entry): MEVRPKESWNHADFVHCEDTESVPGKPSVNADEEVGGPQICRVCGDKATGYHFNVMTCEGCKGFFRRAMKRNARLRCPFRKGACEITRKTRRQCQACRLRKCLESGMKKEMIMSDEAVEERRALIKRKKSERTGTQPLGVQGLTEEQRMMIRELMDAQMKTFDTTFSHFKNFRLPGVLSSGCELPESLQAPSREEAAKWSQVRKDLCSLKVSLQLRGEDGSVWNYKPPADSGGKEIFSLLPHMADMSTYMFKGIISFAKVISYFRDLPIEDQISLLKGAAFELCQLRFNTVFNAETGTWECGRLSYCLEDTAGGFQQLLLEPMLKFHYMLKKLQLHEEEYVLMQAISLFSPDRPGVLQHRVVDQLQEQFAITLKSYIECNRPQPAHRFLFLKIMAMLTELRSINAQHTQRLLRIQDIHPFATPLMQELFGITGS

[7] = molecular target: T1, Sodium channel protein type 9 subunit alpha; experiment: Inhibition of Nav1.7 in C57BL/6 mouse DRG neurons assessed as reduction in native TTX-S current amplitude by manual patch clamp electrophysiology assay
Bile salt export pump = Bile salt export pump (Homo sapiens, UniProt O95342); experiment: Inhibition of human BSEP in plasma membrane vesicles after 10 mins in presence of [3H]-taurocholate by topcount based transport assay; format: cell membranes
[8] = molecular target: Sodium channel protein type 9 subunit alpha (Homo sapiens, UniProt Q15858); experiment: Inhibition of human Nav1.7 at resting/closed state expressed in HEK293 cells at -140 mV holding potential by manual whole cell patch clamp electrophysiology assay; format: cell-based
[9] = molecular target: Voltage-gated inwardly rectifying potassium channel KCNH2 (Homo sapiens, UniProt Q12809)
[10] = Toxicity in C57BL/6 mouse assessed as reduction in locomotor activity at 100 mg/kg, po for 4 hrs by open field test; settings: in vivo
Mus musculus = experiment: In vivo inhibition of Nav1.7 in C57BL/6 mouse assessed as reduction in histamine-induced scratching bouts at 300 mg/kg, po administered 4 hrs prior to histamine challenge measured for 15 mins; format: functional; settings: C57BL/6, po
Outline: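 Mice were dosed orally with vehicle, diphenhydramine (30 mg/kg, n = 8) or test article at 30 (n = 9), 100 (n = 10) or 300 (n = 10) mg/kg; vehicle n = 12. All groups received histamine intradermally. Total scratch bouts were counted, with unbound plasma concentration reported per dose. Statistics: one-way ANOVA with Dunnett's test versus vehicle.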

T1 sequence (Q62205 whole entry): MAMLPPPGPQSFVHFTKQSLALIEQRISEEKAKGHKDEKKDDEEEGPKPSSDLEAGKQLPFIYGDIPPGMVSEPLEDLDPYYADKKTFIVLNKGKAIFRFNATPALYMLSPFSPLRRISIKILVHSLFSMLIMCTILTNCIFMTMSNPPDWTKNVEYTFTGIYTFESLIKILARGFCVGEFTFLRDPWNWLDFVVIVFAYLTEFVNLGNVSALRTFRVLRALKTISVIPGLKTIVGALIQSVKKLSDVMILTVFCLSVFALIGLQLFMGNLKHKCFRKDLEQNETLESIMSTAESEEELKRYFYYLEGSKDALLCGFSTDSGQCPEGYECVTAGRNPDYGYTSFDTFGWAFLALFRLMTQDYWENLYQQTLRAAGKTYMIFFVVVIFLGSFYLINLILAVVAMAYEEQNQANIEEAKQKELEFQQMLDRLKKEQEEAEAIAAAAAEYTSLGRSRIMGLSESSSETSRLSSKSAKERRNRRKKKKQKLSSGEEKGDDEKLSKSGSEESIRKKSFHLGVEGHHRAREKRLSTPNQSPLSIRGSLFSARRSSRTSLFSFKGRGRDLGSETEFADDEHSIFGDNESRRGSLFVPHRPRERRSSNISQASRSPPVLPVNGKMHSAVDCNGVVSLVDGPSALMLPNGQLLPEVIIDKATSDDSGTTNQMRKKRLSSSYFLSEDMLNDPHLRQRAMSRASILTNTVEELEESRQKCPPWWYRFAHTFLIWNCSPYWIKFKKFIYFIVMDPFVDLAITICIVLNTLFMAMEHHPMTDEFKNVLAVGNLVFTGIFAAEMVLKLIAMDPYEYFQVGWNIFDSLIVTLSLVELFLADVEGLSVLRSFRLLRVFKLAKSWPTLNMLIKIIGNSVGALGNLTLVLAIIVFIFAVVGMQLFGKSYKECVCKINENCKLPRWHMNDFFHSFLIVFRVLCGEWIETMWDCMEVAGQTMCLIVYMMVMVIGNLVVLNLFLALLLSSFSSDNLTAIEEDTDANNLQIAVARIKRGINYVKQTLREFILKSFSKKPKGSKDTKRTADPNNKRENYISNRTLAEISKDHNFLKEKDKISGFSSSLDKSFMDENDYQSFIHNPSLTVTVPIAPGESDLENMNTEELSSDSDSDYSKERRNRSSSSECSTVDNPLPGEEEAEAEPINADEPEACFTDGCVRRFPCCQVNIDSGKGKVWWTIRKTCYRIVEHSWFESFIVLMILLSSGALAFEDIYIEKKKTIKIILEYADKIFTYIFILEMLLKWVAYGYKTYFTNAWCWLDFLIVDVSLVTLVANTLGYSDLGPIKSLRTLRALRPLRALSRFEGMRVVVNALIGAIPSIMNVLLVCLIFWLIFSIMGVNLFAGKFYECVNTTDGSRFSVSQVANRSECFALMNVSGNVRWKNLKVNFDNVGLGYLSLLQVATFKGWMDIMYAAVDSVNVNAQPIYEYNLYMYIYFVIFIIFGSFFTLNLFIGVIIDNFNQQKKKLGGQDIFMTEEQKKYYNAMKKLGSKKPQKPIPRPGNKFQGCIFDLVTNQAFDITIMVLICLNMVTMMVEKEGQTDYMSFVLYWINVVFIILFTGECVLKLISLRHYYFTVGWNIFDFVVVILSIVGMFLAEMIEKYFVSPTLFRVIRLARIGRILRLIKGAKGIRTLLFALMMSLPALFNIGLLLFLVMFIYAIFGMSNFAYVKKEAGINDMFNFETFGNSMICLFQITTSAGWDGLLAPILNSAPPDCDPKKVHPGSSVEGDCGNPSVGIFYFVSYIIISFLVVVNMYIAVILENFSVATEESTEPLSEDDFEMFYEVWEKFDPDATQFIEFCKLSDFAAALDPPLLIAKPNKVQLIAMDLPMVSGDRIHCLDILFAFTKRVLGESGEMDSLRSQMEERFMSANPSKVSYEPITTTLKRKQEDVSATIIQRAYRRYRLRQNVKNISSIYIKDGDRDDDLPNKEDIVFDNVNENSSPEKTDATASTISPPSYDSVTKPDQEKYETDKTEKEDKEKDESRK
Chain of Sodium channel protein type 8 subunit alpha (Q9UQD0 whole entry): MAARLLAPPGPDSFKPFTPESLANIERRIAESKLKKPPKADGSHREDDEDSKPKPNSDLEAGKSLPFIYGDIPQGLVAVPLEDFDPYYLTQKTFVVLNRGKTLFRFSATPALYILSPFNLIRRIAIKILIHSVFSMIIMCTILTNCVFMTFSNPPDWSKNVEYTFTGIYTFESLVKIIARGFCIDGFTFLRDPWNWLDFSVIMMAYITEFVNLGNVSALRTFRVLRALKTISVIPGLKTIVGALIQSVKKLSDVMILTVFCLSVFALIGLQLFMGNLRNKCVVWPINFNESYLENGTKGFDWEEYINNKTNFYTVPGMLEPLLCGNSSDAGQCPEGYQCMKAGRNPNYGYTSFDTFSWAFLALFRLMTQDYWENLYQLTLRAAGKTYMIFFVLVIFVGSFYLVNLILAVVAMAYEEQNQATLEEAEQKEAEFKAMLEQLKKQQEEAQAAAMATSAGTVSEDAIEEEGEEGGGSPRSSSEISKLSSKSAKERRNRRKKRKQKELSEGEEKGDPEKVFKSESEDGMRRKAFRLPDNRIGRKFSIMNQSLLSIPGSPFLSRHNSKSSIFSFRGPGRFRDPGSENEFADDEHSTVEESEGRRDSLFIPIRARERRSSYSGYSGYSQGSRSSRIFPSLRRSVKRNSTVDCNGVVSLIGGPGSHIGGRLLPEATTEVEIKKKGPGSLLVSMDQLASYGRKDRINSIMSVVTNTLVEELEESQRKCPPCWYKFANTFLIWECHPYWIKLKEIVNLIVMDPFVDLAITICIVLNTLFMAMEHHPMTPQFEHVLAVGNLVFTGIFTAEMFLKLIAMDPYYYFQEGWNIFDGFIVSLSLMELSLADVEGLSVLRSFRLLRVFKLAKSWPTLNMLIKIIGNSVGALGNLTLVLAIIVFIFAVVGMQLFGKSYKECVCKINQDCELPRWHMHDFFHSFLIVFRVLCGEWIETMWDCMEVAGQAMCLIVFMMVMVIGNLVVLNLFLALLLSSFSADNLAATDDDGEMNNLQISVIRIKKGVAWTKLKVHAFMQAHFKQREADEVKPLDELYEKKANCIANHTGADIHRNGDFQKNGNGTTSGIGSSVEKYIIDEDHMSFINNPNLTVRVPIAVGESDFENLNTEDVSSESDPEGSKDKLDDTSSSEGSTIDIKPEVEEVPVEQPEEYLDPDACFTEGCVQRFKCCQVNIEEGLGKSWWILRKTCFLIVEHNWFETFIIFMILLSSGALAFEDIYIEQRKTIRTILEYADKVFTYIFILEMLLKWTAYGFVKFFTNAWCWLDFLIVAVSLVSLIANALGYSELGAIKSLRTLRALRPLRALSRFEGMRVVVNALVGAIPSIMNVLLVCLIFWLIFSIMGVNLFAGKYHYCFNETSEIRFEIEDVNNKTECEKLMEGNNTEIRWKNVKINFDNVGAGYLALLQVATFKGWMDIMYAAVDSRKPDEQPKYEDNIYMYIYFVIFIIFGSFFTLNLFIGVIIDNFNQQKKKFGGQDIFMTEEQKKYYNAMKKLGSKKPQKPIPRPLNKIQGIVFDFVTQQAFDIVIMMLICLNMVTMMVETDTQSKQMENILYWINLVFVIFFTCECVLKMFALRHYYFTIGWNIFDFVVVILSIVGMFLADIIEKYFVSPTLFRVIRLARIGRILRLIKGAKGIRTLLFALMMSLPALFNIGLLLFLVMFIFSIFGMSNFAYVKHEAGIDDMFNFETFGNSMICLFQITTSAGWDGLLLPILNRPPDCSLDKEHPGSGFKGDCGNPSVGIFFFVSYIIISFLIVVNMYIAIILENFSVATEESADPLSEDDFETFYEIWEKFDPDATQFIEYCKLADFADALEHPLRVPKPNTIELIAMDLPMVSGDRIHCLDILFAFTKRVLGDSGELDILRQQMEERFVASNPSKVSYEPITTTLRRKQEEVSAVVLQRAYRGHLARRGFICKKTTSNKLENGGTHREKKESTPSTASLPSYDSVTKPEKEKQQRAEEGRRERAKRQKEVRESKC
Chain of Voltage-gated inwardly rectifying potassium channel KCNH2 (Q12809 whole entry): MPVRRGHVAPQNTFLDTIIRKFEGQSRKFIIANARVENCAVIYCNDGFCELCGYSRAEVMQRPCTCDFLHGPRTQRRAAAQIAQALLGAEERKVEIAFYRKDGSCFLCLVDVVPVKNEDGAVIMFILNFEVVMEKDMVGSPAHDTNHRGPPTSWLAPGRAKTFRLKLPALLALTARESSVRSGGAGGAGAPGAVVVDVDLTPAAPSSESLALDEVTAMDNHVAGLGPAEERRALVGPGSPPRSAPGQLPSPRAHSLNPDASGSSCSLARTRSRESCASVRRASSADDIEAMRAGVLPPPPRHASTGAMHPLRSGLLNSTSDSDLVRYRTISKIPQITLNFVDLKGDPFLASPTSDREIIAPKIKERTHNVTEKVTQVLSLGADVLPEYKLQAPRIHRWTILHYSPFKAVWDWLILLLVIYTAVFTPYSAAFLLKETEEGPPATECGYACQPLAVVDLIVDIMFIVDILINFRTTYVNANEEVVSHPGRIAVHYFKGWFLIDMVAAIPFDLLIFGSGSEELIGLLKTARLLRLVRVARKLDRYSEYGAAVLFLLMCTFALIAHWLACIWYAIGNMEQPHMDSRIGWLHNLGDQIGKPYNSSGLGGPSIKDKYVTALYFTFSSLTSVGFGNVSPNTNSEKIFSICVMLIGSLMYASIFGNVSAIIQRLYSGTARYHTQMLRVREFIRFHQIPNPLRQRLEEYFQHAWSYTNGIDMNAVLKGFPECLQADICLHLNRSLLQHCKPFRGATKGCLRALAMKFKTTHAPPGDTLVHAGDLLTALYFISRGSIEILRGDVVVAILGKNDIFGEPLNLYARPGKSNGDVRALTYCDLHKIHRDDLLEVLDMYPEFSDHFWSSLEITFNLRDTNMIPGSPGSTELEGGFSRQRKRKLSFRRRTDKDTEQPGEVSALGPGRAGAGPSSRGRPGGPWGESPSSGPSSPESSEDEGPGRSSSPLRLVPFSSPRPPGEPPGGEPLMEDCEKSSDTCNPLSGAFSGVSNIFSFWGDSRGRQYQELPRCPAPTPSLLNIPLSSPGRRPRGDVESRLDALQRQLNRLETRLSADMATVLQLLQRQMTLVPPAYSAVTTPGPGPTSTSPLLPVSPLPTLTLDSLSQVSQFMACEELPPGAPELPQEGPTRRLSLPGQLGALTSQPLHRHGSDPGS

## COc1cc(C(=O)NS(C)(=O)=O)c(F)cc1-c1cnc(Oc2cc(F)ccc2F)c(Cl)c1
[1]
  AUC(0-inf): 377 µM·h
[2]
  IC50: 9.4 µM
[3]
  IC50: 0.115 µM
[4]
  Vd: 0.93 L/kg
physchem
  solubility thermodynamic at 24 h: 398 µM (≈ 194 µg/mL)
[5]
  IC50: 15.6 µM
[6]
  Activity: 3%
[7]
  IC50: 0.27 µM
Bile salt export pump
  IC50: 13.3 µM
[8]
  IC50: > 30 µM
[9]
  Ki: > 30 µM
[10]
  Activity: Non-Toxic
Mus musculus
  inhibition in vivo at 300 mg/kg: 75%
